In ChEMBL document CHEMBL1649557 (Antimicrob Agents Chemother, 2009):
≈ marks a conversion by molar mass, not a printed value.

Legend:
Staphylococcus aureus [1] = experiment: Antibacterial activity against methicillin-susceptible and beta-lactamase-negative Staphylococcus aureus using 5x10^5 CFU/ml standard inoculum after 24 hrs by CLSI broth microdilution method
Staphylococcus aureus [2] = experiment: Antibacterial activity against methicillin-susceptible and beta-lactamase-producing Staphylococcus aureus Type A TX01117 using 5x10^5 CFU/ml standard inoculum after 24 hrs by CLSI broth microdilution method; type: functional; details: Type A TX01117, 24 h
Staphylococcus aureus [3] = experiment: Antibacterial activity against methicillin-susceptible and beta-lactamase-negative Staphylococcus aureus ATCC 25923 using 5x10^5 CFU/ml standard inoculum after 24 hrs by CLSI broth microdilution method; type: functional; details: ATCC 25923, 24 h
Staphylococcus aureus [4] = experiment: Antibacterial activity against methicillin-susceptible and beta-lactamase-producing Staphylococcus aureus Type C using 5x10^7 CFU/ml high inoculum after 24 hrs by CLSI broth microdilution method; type: functional
Staphylococcus aureus [5] = experiment: Antibacterial activity against methicillin-susceptible and beta-lactamase-producing Staphylococcus aureus Type C using 5x10^5 CFU/ml standard inoculum after 24 hrs by CLSI broth microdilution method; type: functional
Staphylococcus aureus [6] = experiment: Antibacterial activity against methicillin-susceptible and beta-lactamase-negative Staphylococcus aureus ATCC 25923 using 5x10^7 CFU/ml high inoculum after 24 hrs by CLSI broth microdilution method; type: functional; details: ATCC 25923, 24 h
Staphylococcus aureus [7] = experiment: Antibacterial activity against methicillin-susceptible and beta-lactamase-producing Staphylococcus aureus Type A TX01117 using 5x10^7 CFU/ml high inoculum after 24 hrs by CLSI broth microdilution method; type: functional; details: Type A TX01117, 24 h
Staphylococcus aureus [8] = experiment: Antibacterial activity against methicillin-susceptible and beta-lactamase-producing Staphylococcus aureus Type B using 5x10^5 CFU/ml standard inoculum after 24 hrs by CLSI broth microdilution method; type: functional
Staphylococcus aureus [9] = experiment: Antibacterial activity against methicillin-susceptible and beta-lactamase-producing Staphylococcus aureus Type B using 5x10^7 CFU/ml high inoculum after 24 hrs by CLSI broth microdilution method; type: functional
Staphylococcus aureus [10] = experiment: Antibacterial activity against methicillin-susceptible Staphylococcus aureus using 5x10^7 CFU/ml high inoculum assessed as bacterial growth inhibition at 8 ug/ml; type: functional; parameters: scale not given: the % may be the effect or the level left
Method in brief: (§1)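 98 MSSA clinical isolates from skin/soft tissue infection, hospital-acquired pneumonia, endocarditis and haemodialysis bacteraemia; testers were blinded to clinical data. Broth microdilution in cation-adjusted Mueller-Hinton II broth per CLSI, with inocula of ~5×10^4, 5×10^5, 5×10^6 or 5×10^7 CFU/ml. Inocula were set by optical density and spot-checked by CFU counts. Plates were read at 24 h. Values are the percentage of strains inhibited at each concentration.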

Staphylococcus aureus [11] = experiment: Antibacterial activity against methicillin-susceptible Staphylococcus aureus using 5x10^5 CFU/ml standard inoculum assessed as bacterial growth inhibition at 2 ug/ml; type: functional; parameters: scale not given: the % may be the effect or the level left
Method in brief: as §1

Staphylococcus aureus [12] = experiment: Antibacterial activity against methicillin-susceptible Staphylococcus aureus using 5x10^7 CFU/ml high inoculum assessed as bacterial growth inhibition at 16 ug/ml; type: functional; parameters: scale not given: the % may be the effect or the level left
Method in brief: as §1

Staphylococcus aureus [13] = experiment: Antibacterial activity against methicillin-susceptible Staphylococcus aureus using 5x10^5 CFU/ml standard inoculum assessed as bacterial growth inhibition at 16 ug/ml; type: functional; parameters: scale not given: the % may be the effect or the level left
Method in brief: as §1

Staphylococcus aureus [14] = experiment: Antibacterial activity against methicillin-susceptible Staphylococcus aureus using 5x10^7 CFU/ml high inoculum assessed as bacterial growth inhibition at 4 ug/ml; type: functional; parameters: scale not given: the % may be the effect or the level left
Method in brief: as §1

Staphylococcus aureus [15] = experiment: Antibacterial activity against methicillin-susceptible Staphylococcus aureus using 5x10^6 CFU/ml intermediate inoculum assessed as bacterial growth inhibition at 4 ug/ml; type: functional; parameters: scale not given: the % may be the effect or the level left
Method in brief: as §1

Staphylococcus aureus [16] = experiment: Antibacterial activity against methicillin-susceptible Staphylococcus aureus using 5x10^7 CFU/ml high inoculum assessed as bacterial growth inhibition at 64 ug/ml; type: functional; parameters: scale not given: the % may be the effect or the level left
Method in brief: as §1

Staphylococcus aureus [17] = experiment: Antibacterial activity against methicillin-susceptible Staphylococcus aureus using 5x10^6 CFU/ml intermediate inoculum assessed as bacterial growth inhibition at 16 ug/ml; type: functional; parameters: scale not given: the % may be the effect or the level left
Method in brief: as §1

Staphylococcus aureus [18] = experiment: Antibacterial activity against methicillin-susceptible Staphylococcus aureus using 5x10^4 CFU/ml low inoculum assessed as bacterial growth inhibition at 2 ug/ml; type: functional; parameters: scale not given: the % may be the effect or the level left
Method in brief: as §1

[19] = Drug level in bone of methicillin-susceptible Staphylococcus aureus infected human after 60 mins; type: ADME, tissue-based, Bone element; details: read-out: Drug uptake
Staphylococcus aureus [20] = experiment: Antibacterial activity against methicillin-susceptible Staphylococcus aureus using 5x10^4 CFU/ml low inoculum assessed as bacterial growth inhibition at <= […] ug/ml; type: functional; parameters: scale not given: the % may be the effect or the level left
Staphylococcus aureus [21] = experiment: Antibacterial activity against methicillin-susceptible Staphylococcus aureus using 5x10^5 CFU/ml standard inoculum assessed as bacterial growth inhibition at 32 ug/ml; type: functional; parameters: scale not given: the % may be the effect or the level left
Method in brief: as §1

Staphylococcus aureus [22] = experiment: Antibacterial activity against methicillin-susceptible Staphylococcus aureus using 5x10^4 CFU/ml low inoculum assessed as bacterial growth inhibition at 32 ug/ml; type: functional; parameters: scale not given: the % may be the effect or the level left
Method in brief: as §1

[23] = Drug level in human serum at 1 g, iv after 4 hrs; type: ADME, organism-based; details: read-out: Drug uptake
Staphylococcus aureus [24] = experiment: Antibacterial activity against methicillin-susceptible Staphylococcus aureus using 5x10^7 CFU/ml high inoculum assessed as bacterial growth inhibition at >= 128 ug/ml; type: functional; parameters: scale not given: the % may be the effect or the level left
Method in brief: as §1

Staphylococcus aureus [25] = experiment: Antibacterial activity against methicillin-susceptible Staphylococcus aureus using 5x10^5 CFU/ml standard inoculum assessed as bacterial growth inhibition at <= […] ug/ml; type: functional; parameters: scale not given: the % may be the effect or the level left
Staphylococcus aureus [26] = experiment: Antibacterial activity against methicillin-susceptible Staphylococcus aureus using 5x10^5 CFU/ml standard inoculum assessed as bacterial growth inhibition at 64 ug/ml; type: functional; parameters: scale not given: the % may be the effect or the level left
Method in brief: as §1

Staphylococcus aureus [27] = experiment: Antibacterial activity against methicillin-susceptible Staphylococcus aureus using 5x10^5 CFU/ml standard inoculum assessed as bacterial growth inhibition at 8 ug/ml; type: functional; parameters: scale not given: the % may be the effect or the level left
Method in brief: as §1

Staphylococcus aureus [28] = experiment: Antibacterial activity against methicillin-susceptible Staphylococcus aureus using 5x10^5 CFU/ml standard inoculum assessed as bacterial growth inhibition at 4 ug/ml; type: functional; parameters: scale not given: the % may be the effect or the level left
Method in brief: as §1

Staphylococcus aureus [29] = experiment: Antibacterial activity against methicillin-susceptible Staphylococcus aureus using 5x10^7 CFU/ml high inoculum assessed as bacterial growth inhibition at 2 ug/ml; type: functional; parameters: scale not given: the % may be the effect or the level left
Method in brief: as §1

Staphylococcus aureus [30] = experiment: Antibacterial activity against methicillin-susceptible Staphylococcus aureus using 5x10^6 CFU/ml intermediate inoculum assessed as bacterial growth inhibition at <= […] ug/ml; type: functional; parameters: scale not given: the % may be the effect or the level left
Staphylococcus aureus [31] = experiment: Antibacterial activity against methicillin-susceptible Staphylococcus aureus using 5x10^6 CFU/ml intermediate inoculum assessed as bacterial growth inhibition at 32 ug/ml; type: functional; parameters: scale not given: the % may be the effect or the level left
Method in brief: as §1

Staphylococcus aureus [32] = experiment: Antibacterial activity against methicillin-susceptible Staphylococcus aureus using 5x10^6 CFU/ml intermediate inoculum assessed as bacterial growth inhibition at 8 ug/ml; type: functional; parameters: scale not given: the % may be the effect or the level left
Method in brief: as §1

Staphylococcus aureus [33] = experiment: Antibacterial activity against methicillin-susceptible Staphylococcus aureus using 5x10^4 CFU/ml low inoculum assessed as bacterial growth inhibition at 8 ug/ml; type: functional; parameters: scale not given: the % may be the effect or the level left
Method in brief: as §1

Staphylococcus aureus [34] = experiment: Antibacterial activity against methicillin-susceptible Staphylococcus aureus using 5x10^4 CFU/ml low inoculum assessed as bacterial growth inhibition at 64 ug/ml; type: functional; parameters: scale not given: the % may be the effect or the level left
Method in brief: as §1

Staphylococcus aureus [35] = experiment: Antibacterial activity against methicillin-susceptible Staphylococcus aureus using 5x10^4 CFU/ml low inoculum assessed as bacterial growth inhibition at 4 ug/ml; type: functional; parameters: scale not given: the % may be the effect or the level left
Method in brief: as §1

Staphylococcus aureus [36] = experiment: Antibacterial activity against methicillin-susceptible Staphylococcus aureus using 5x10^5 CFU/ml standard inoculum assessed as bacterial growth inhibition at >= 128 ug/ml; type: functional; parameters: scale not given: the % may be the effect or the level left
Method in brief: as §1

Staphylococcus aureus [37] = experiment: Antibacterial activity against methicillin-susceptible Staphylococcus aureus using 5x10^4 CFU/ml low inoculum assessed as bacterial growth inhibition at 16 ug/ml; type: functional; parameters: scale not given: the % may be the effect or the level left
Method in brief: as §1

Staphylococcus aureus [38] = experiment: Antibacterial activity against methicillin-susceptible Staphylococcus aureus using 5x10^4 CFU/ml low inoculum assessed as bacterial growth inhibition at >= 128 ug/ml; type: functional; parameters: scale not given: the % may be the effect or the level left
Method in brief: as §1

Staphylococcus aureus [39] = experiment: Antibacterial activity against methicillin-susceptible Staphylococcus aureus using 5x10^6 CFU/ml intermediate inoculum assessed as bacterial growth inhibition at 2 ug/ml; type: functional; parameters: scale not given: the % may be the effect or the level left
Method in brief: as §1

Staphylococcus aureus [40] = experiment: Antibacterial activity against methicillin-susceptible Staphylococcus aureus using 5x10^6 CFU/ml intermediate inoculum assessed as bacterial growth inhibition at 64 ug/ml; type: functional; parameters: scale not given: the % may be the effect or the level left
Method in brief: as §1

Staphylococcus aureus [41] = experiment: Antibacterial activity against methicillin-susceptible Staphylococcus aureus using 5x10^7 CFU/ml high inoculum assessed as bacterial growth inhibition at 32 ug/ml; type: functional; parameters: scale not given: the % may be the effect or the level left
Method in brief: as §1

Staphylococcus aureus [42] = experiment: Antibacterial activity against methicillin-susceptible Staphylococcus aureus using 5x10^6 CFU/ml intermediate inoculum assessed as bacterial growth inhibition at >= 128 ug/ml; type: functional; parameters: scale not given: the % may be the effect or the level left
Method in brief: as §1

Staphylococcus aureus [43] = experiment: Antibacterial activity against methicillin-susceptible Staphylococcus aureus using 5x10^7 CFU/ml high inoculum assessed as bacterial growth inhibition at <= […] ug/ml; type: functional; parameters: scale not given: the % may be the effect or the level left

Cn1nnnc1SCC1=C(C(=O)O)N2C(=O)[C@@H](NC(=O)[C@H](O)c3ccccc3)[C@H]2SC1 [CEFAMANDOLE]
MIC50 (Staphylococcus aureus [1]): 1 µg/mL (≈ 2.16 µM)
MIC (Staphylococcus aureus [2]): 0.5 µg/mL (≈ 1.08 µM)
MIC50 (Staphylococcus aureus [2]): 1 µg/mL (≈ 2.16 µM)
MIC90 (Staphylococcus aureus [2]): 2 µg/mL (≈ 4.32 µM)
MIC (Staphylococcus aureus [3]): 0.6 µg/mL (≈ 1.3 µM)
MIC90 (Staphylococcus aureus [3]): 1 µg/mL (≈ 2.16 µM)
MIC (Staphylococcus aureus [4]): 32 µg/mL (≈ 69.2 µM)
MIC50 (Staphylococcus aureus [4]): 16 µg/mL (≈ 34.6 µM)
MIC90 (Staphylococcus aureus [4]): 32 µg/mL (≈ 69.2 µM)
MIC50 (Staphylococcus aureus [5]): 2 µg/mL (≈ 4.32 µM)
MIC90 (Staphylococcus aureus [5]): 4 µg/mL (≈ 8.65 µM)
MIC (Staphylococcus aureus [6]): 0.4 µg/mL (≈ 0.865 µM)
MIC50 (Staphylococcus aureus [6]): 1 µg/mL (≈ 2.16 µM)
MIC90 (Staphylococcus aureus [6]): 1 µg/mL (≈ 2.16 µM)
MIC (Staphylococcus aureus [7]): 8 µg/mL (≈ 17.3 µM)
MIC50 (Staphylococcus aureus [7]): 4 µg/mL (≈ 8.65 µM)
MIC90 (Staphylococcus aureus [7]): 32 µg/mL (≈ 69.2 µM)
MIC (Staphylococcus aureus [8]): 1.3 µg/mL (≈ 2.81 µM)
MIC50 (Staphylococcus aureus [8]): 1 µg/mL (≈ 2.16 µM)
MIC90 (Staphylococcus aureus [8]): 4 µg/mL (≈ 8.65 µM)
MIC (Staphylococcus aureus [9]): 13.6 µg/mL (≈ 29.4 µM)
MIC50 (Staphylococcus aureus [9]): 8 µg/mL (≈ 17.3 µM)
MIC90 (Staphylococcus aureus [9]): 64 µg/mL (≈ 138 µM)

Cc1nnc(SCC2=C(C(=O)O)N3C(=O)[C@@H](NC(=O)Cn4cnnn4)[C@H]3SC2)s1 [CEFAZOLIN]
Activity (Staphylococcus aureus [10]): 24%
Activity (Staphylococcus aureus [11]): 5%
Activity (Staphylococcus aureus [12]): 5%
Activity (Staphylococcus aureus [13]): 0%
Activity (Staphylococcus aureus [14]): 20%
Activity (Staphylococcus aureus [15]): 8%
Activity (Staphylococcus aureus [16]): 3%
Activity (Staphylococcus aureus [17]): 2%
Activity (Staphylococcus aureus [18]): 0%
concentration at 1 h [19]: 6900 ng/mL
Activity (Staphylococcus aureus [20]): 100%
Activity (Staphylococcus aureus [21]): 0%
Activity (Staphylococcus aureus [22]): 0%
concentration at 4 h [23]: 17000 ng/mL
Activity (Staphylococcus aureus [24]): 2%
Activity (Staphylococcus aureus [25]): 89%
Activity (Staphylococcus aureus [26]): 0%
Activity (Staphylococcus aureus [27]): 0%
Activity (Staphylococcus aureus [28]): 6%
Activity (Staphylococcus aureus [29]): 12%
Activity (Staphylococcus aureus [30]): 33%
Activity (Staphylococcus aureus [31]): 1%
Activity (Staphylococcus aureus [32]): 2%
Activity (Staphylococcus aureus [33]): 0%
Activity (Staphylococcus aureus [34]): 0%
Activity (Staphylococcus aureus [35]): 0%
Activity (Staphylococcus aureus [36]): 0%
Activity (Staphylococcus aureus [37]): 0%
Activity (Staphylococcus aureus [38]): 0%
Activity (Staphylococcus aureus [39]): 50%
Activity (Staphylococcus aureus [40]): 3%
Activity (Staphylococcus aureus [41]): 9%
Activity (Staphylococcus aureus [42]): 0%
Activity (Staphylococcus aureus [43]): 23%
